In ChEMBL document CHEMBL4680128, “Synthesis of a novel and potent small-molecule antagonist of PAC1 receptor for the treatment of neuropathic pain” (Eur J Med Chem, 2020):
Activity calls are given as the source filed them.

Tests used:
Mus musculus [1] = species on record: Mus musculus; test: Antiallodynic activity in PACAP-induced mechanical allodynia ddy mouse model assessed as increase in ipsilateral paw withdrawal threshold at 100 pmol, it; type: functional, organism-based
Method in brief: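 Male ddY mice, 6 weeks old at start. Agent 100 pmol co-injected i.t. with PACAP 100 pmol in 5 µl by lumbar (L5/L6) puncture; diluted in PBS or ACSF. Hind-paw 50% withdrawal threshold measured with von Frey hairs by the up-down method. n = 6, compared with vehicle.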

[2] = biological target: T1, Pituitary adenylate cyclase-activating polypeptide type I receptor (Homo sapiens, UniProt P41586); test: Antagonist activity at PAC1 receptor (unknown origin) expressed in CHO cells assessed as inhibition of PACAP-induced inhibition of CREB phosphorylation preincubated for 30 mins followed by PACAP stimulation and measured after 30 mins by Western blot analysis; type: cell-based; details: for inhibition: filed as antagonist, time 60.0 min
Method in brief: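 PAC1/CHO cells seeded at 1×10^5 cells/well and grown 48 h, then pretreated 30 min with agent over 10 pM to 10 nM (vehicle 0.1% DMSO). Stimulated with PACAP 1 nM for 30 min. Western blot of 20 µg lysate for phospho-CREB (Ser133) and total CREB, with pCREB normalised to total CREB. IC50 taken from the dose series. n = 3-5.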

[3] = Effect on nociception on contralateral paw in ddy mouse model of spinal nerve ligation-induced neuropathic pain at 30 mg/kg, po administered as single dose measured up to 24 hrs; type: ADME, organism-based; details: in vivo
Method in brief: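 Spinal nerve ligation performed in male ddY mice. On day 14 after SNL, a single oral dose of 30 mg/kg given. Ipsilateral and contralateral hind-paw 50% gram thresholds measured by von Frey up-down method at serial times after dosing. n = 6 per group, compared with vehicle.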

[4] = Effect on nociception on contralateral paw in ddy mouse model of spinal nerve ligation-induced neuropathic pain at 100 pmol, it administered as single dose measured up to 24 hrs; type: ADME; details: in vivo, icv_or_intrathecal
Mus musculus [5] = test: Antiallodynic activity in ddy mouse model of spinal nerve ligation-induced neuropathic pain assessed as […] at 100 pmol, it administered as single dose measured up to 24 hrs; type: functional, organism-based; details: time hrs <=24
[6] = biological target: T1, Pituitary adenylate cyclase-activating polypeptide type I receptor; test: Antagonist activity at PAC1 receptor (unknown origin) expressed in CHO cells assessed as inhibition of PACAP-induced inhibition of CREB phosphorylation at 1 nM preincubated for 30 mins followed by PACAP stimulation and measured after 30 mins by Western blot analysis relative to control; values are per cent of control; details: time 60.0 min
Target sequence in this assay (P41586 21-468 limits assumed): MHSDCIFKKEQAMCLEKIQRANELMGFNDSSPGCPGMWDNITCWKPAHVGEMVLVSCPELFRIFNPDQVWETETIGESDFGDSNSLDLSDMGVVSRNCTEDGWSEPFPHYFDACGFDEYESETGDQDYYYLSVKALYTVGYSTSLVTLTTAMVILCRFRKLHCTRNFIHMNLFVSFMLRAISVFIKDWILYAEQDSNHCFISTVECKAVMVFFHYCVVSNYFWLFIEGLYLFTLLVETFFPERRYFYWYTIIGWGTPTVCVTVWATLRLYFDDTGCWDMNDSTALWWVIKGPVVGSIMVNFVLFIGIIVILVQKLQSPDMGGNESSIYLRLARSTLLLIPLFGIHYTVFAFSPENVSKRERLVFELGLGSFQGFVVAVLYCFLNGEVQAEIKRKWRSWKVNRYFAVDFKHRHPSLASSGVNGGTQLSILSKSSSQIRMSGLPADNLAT

SMILES | Activity (Mus musculus [1]) | IC50 [2] | inhibition [2] | Activity [3] | Activity [4] | Activity (Mus musculus [5]) | residual activity [6]
O=C(NCCc1c[nH]cn1)C1CC(=O)N(c2n[nH]c3c(Cl)cccc23)C1 (centres undefined) | Active | < 10 pM | Dose-dependent effect | Non-Toxic | Non-Toxic | Active | 11.9%
O=C(NCCc1c[nH]cn1)C1CC(=O)N(c2n[nH]c3ccccc23)C1 (centres undefined) | Active | 182 pM | Dose-dependent effect | Non-Toxic | Non-Toxic | Active | 30.6%
